# In ChEMBL document CHEMBL4196081, “Synthesis and antimycobacterial activity of 1-(β-d-Ribofuranosyl)-4-coumarinyloxymethyl- / -coumarinyl-1,2,3-triazole” (Eur J Med Chem, 2018):
# pIC50: −log10 of the molar value. The source made the active and inactive calls. The rule behind the calls is not given here.
# Key:
# [1] = test system: Mycobacterium tuberculosis; test: Ratio of MBC to MIC for MDR Mycobacterium tuberculosis isolate 591; format: functional
# [2] = test system: Mycobacterium tuberculosis; test: Bactericidal activity against Mycobacterium tuberculosis H37Rv after 4 weeks by MABA; format: functional; conditions: 672 h
# [3] = Cytotoxicity against human THP1 cells assessed as cell viability at 9.36 ug/ml after 48 hrs by MTT assay relative to control; format: cell-based; conditions: THP-1 cells, read-out: Activity
# Summary of the method: (§1)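 THP-1 cells (human monocytic line) seeded at 10^4 per well and adhered with phorbol myristate acetate (20 ng/mL). Then given fresh RPMI with 10% foetal calf serum and 2 mM L-glutamine, plus compound by serial double dilution (4.68–150 µg/mL), with DMSO and no-DMSO controls. Incubated 24 or 48 h at 37 °C, 5% CO2. MTT added for 4 h, formazan dissolved in DMSO, A540 read, percentage survival calculated.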
# [4] = test system: Mycobacterium tuberculosis; test: Antimycobacterial activity against MDR Mycobacterium tuberculosis isolate 591 after 15 days by MABA; format: functional; conditions: isolate 591, 360 h
# Summary of the method: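 MABA in 7H9 medium on MDR clinical isolate 591: filtered single-cell suspension, 1 × 10^6 cells per well with drug dilutions, aerobic 37 °C; 0.02 % resazurin added on day 15, overnight 37 °C. MIC = lowest concentration preventing blue-to-pink change. Triplicate; medium+inoculum and medium-only controls.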
# [5] = test system: Mycobacterium tuberculosis; test: Antimycobacterial activity against Mycobacterium tuberculosis H37Rv assessed as induction of cell wall disintegration at 1.38 uM after 30 mins by TEM analysis; format: functional, organism-based
# [6] = Selectivity index, ratio of IC50 for cytotoxicity against human THP1 cells to MIC for Mycobacterium tuberculosis H37Rv; format: toxicity, cell-based; conditions: THP-1 cells, read-out: Selectivity Index
# Summary of the method: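 THP-1 cells, 10^4/well, adhered with PMA 20 ng/mL, in RPMI with 10 % FCS and 2 mM L-glutamine; exposed to 4.68–150 µg/mL for 24 and 48 h at 37 °C, 5 % CO2; MTT 4 h, formazan in DMSO, A540. Index = THP-1 IC50 divided by H37Rv MABA MIC.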
# [7] = test system: Mycobacterium tuberculosis; test: Ratio of MBC to MIC for Mycobacterium tuberculosis H37Rv; format: functional
# [8] = biological target: DNA gyrase subunit B (Escherichia coli, UniProt P0AES6); test: Inhibition of Escherichia coli DNA gyrase-B using relaxed pUC19 DNA as substrate after 1 hr by bromophenol blue dye based agarose gel electrophoresis method
# Summary of the method: (§2)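 E. coli DNA gyrase, 1 unit, with 0.3 µg relaxed pUC19 plasmid in 1X gyrase assay buffer. Compound added as 0.2 µL from 100 µM stock; ciprofloxacin positive control, DMSO solvent control. Incubated 37 °C for 1 h, stopped with 50% glycerol/0.25% bromophenol blue. Run on 1% agarose in 0.5X TBE pH 8.3, 16 h at 30 mA, ethidium bromide stained, UV visualised for supercoiling.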
# [9] = test system: Mycobacterium tuberculosis; test: Potency index, ratio of isoniazid MIC to compound MIC for antimycobacterial activity against MDR Mycobacterium tuberculosis isolate 591; format: functional
# [10] = test system: Mycobacterium tuberculosis; test: Bactericidal activity against MDR Mycobacterium tuberculosis isolate 591 after 4 weeks by MABA; format: functional; conditions: isolate 591, 672 h
# [11] = test system: Mycobacterium tuberculosis; test: Potency index, ratio of streptomycin MIC to compound MIC for antimycobacterial activity against MDR Mycobacterium tuberculosis isolate 591; format: functional
# [12] = Cytotoxicity against human THP1 cells assessed as cell viability at 37.48 ug/ml after 24 hrs by MTT assay relative to control; format: cell-based; conditions: THP-1 cells, read-out: Activity; summary of the method: as §1
# [13] = Cytotoxicity against human THP1 cells assessed as cell viability at 75 ug/ml after 24 hrs by MTT assay relative to control; format: cell-based; conditions: THP-1 cells, read-out: Activity; summary of the method: as §1
# [14] = Cytotoxicity against human THP1 cells assessed as cell viability at 150 ug/ml after 48 hrs by MTT assay relative to control; format: cell-based; conditions: THP-1 cells, read-out: Activity; summary of the method: as §1
# [15] = biological target: T1, Enoyl-[acyl-carrier-protein] reductase [NADH] (Mycobacterium tuberculosis) (UniProt P9WGR1); test: Inhibition of Mycobacterium tuberculosis H37Rv InhA expressed in Escherichia coli at 5 to 100 uM preincubated for 30 mins followed by crotonoyl-CoA substrate and NADH addition measured over 15 mins by spectrophotometric method
# T1 sequence (whole entry): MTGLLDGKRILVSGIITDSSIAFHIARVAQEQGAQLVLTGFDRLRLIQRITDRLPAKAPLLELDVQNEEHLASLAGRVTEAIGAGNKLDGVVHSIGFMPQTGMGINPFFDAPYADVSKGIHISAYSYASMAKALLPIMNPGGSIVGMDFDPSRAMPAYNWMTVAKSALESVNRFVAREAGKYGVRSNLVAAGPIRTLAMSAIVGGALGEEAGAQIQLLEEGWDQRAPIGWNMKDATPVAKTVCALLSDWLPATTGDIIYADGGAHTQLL
# Summary of the method: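 Purified recombinant InhA (Rv1484, cloned in E. coli), 2 µg, preincubated 30 min with compound at 5 µM final (DMSO ≤1 % v/v) in 100 mM sodium phosphate pH 7.5; started with 100 µM NADH and 100 µM crotonoyl-CoA; A340 followed 15 min at room temperature. Triplicate.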
# [16] = Cytotoxicity against human THP1 cells assessed as cell viability at 37.48 ug/ml after 48 hrs by MTT assay relative to control; format: cell-based; conditions: THP-1 cells, read-out: Activity; summary of the method: as §1
# [17] = Cytotoxicity against human THP1 cells assessed as cell viability at 150 ug/ml after 24 hrs by MTT assay relative to control; format: cell-based; conditions: THP-1 cells, read-out: Activity; summary of the method: as §1
# [18] = test system: Mycobacterium tuberculosis; test: Antimycobacterial activity against Mycobacterium tuberculosis H37Rv after 10 days by MABA; format: functional; conditions: 240 h
# Summary of the method: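 MABA in 7H9 medium: log-phase culture passed through 8 µm filter, density set by OD600 and McFarland standards, 1 × 10^6 cells per well with drug dilutions; aerobic incubation 37 °C 10 days, then 0.02 % resazurin, overnight 37 °C. MIC = lowest concentration preventing blue-to-pink change. Triplicate; medium+inoculum and medium-only controls.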
# [19] = Cytotoxicity against human THP1 cells assessed as cell viability at 4.68 ug/ml after 24 hrs by MTT assay relative to control; format: cell-based; conditions: THP-1 cells, read-out: Activity; summary of the method: as §1
# [20] = Cytotoxicity against human THP1 cells assessed as cell viability at 75 ug/ml after 48 hrs by MTT assay relative to control; format: cell-based; conditions: THP-1 cells, read-out: Activity; summary of the method: as §1
# [21] = test system: Mycobacterium tuberculosis; test: Potency index, ratio of ethambutol MIC to compound MIC for antimycobacterial activity against MDR Mycobacterium tuberculosis isolate 591; format: functional
# [22] = test system: Mycobacterium tuberculosis; test: Potency index, ratio of rifampicin MIC to compound MIC for antimycobacterial activity against MDR Mycobacterium tuberculosis isolate 591; format: functional
# [23] = test system: THP-1; test: Cytotoxicity against human THP1 cells assessed as growth inhibition after 24 to 48 hrs by MTT assay; format: cell-based; summary of the method: as §1
# [24] = test system: Mycobacterium tuberculosis; test: Antimycobacterial activity against Mycobacterium tuberculosis H37Rv assessed as cells with vacuole formation at 1.38 uM after 30 mins by TEM analysis; format: functional, organism-based
# [25] = Cytotoxicity against human THP1 cells assessed as cell viability at 18.72 ug/ml after 48 hrs by MTT assay relative to control; format: cell-based; conditions: THP-1 cells, read-out: Activity; summary of the method: as §1
# [26] = Cytotoxicity against human THP1 cells assessed as cell viability at 18.72 ug/ml after 24 hrs by MTT assay relative to control; format: cell-based; conditions: THP-1 cells, read-out: Activity; summary of the method: as §1
# [27] = Cytotoxicity against human THP1 cells assessed as cell viability at 4.68 ug/ml after 48 hrs by MTT assay relative to control; format: cell-based; conditions: THP-1 cells, read-out: Activity; summary of the method: as §1
# [28] = biological target: DNA gyrase subunit B (Escherichia coli) (UniProt P0AES6); test: Inhibition of Escherichia coli DNA gyrase-B at 0.66 to 100 uM using relaxed pUC19 DNA as substrate after 1 hr by bromophenol blue dye based agarose gel electrophoresis method; summary of the method: as §2
# [29] = Cytotoxicity against human THP1 cells assessed as cell viability at 9.36 ug/ml after 24 hrs by MTT assay relative to control; format: cell-based; conditions: THP-1 cells, read-out: Activity; summary of the method: as §1
compound,measurement,setting,value
Cc1cc(=O)oc2cc(OCc3cn([C@@H]4O[C@H](CO)[C@@H](O)[C@H]4O)nn3)ccc12,Ratio,[1],1.13
same,MBC,[2],6.4 µM
same,"viability at 48 h, 9.36 ug/ml",[3],94%
same,MIC,[4],10.3 µM
same,Activity,[5],Active
same,selectivity ratio,[6],75.4
same,Ratio,[7],1.25
same,pIC50,[8],6.10
same,Ratio,[9],7 - 420
same,MBC,[10],11.5 µM
same,Ratio,[11],7 - 420
same,"viability at 24 h, 37.48 ug/ml",[12],100%
same,"viability at 24 h, 75 ug/ml",[13],97%
same,"viability at 48 h, 150 ug/ml",[14],60%
same,inhibition,[15],Active
same,"viability at 48 h, 37.48 ug/ml",[16],74%
same,"viability at 24 h, 150 ug/ml",[17],84%
same,MIC,[18],5.1 µM
same,"viability at 24 h, 4.68 ug/ml",[19],100%
same,"viability at 48 h, 75 ug/ml",[20],68%
same,Ratio,[21],7 - 420
same,Ratio,[22],7 - 420
same,pIC50,[23],< 3.41
same,Activity,[24],Active
same,"viability at 48 h, 18.72 ug/ml",[25],84%
same,"viability at 24 h, 18.72 ug/ml",[26],100%
same,"viability at 48 h, 4.68 ug/ml",[27],95%
same,inhibition,[28],Active
same,"viability at 24 h, 9.36 ug/ml",[29],100%
